ChEMBL document CHEMBL1127802, “Selective inhibitors of monoamine oxidase. 2. Arylamide SAR” (J Med Chem, 1994)
Values belong to the compound of their own block, whether it stands above or below them.

Key:
[1] = molecular target: T1, MAO B (monoamine oxidase B) (Rattus norvegicus, UniProt P19643); experiment: (§1) Inhibitory activity against monoamine oxidase B (MAO B) from rat brain using a radiometric procedure with [14C]phenylethylamine at 1 uM; conditions: rat brain monoamine oxidase B preparation, probe [14C]phenylethylamine
T1 sequence (P19643 whole entry): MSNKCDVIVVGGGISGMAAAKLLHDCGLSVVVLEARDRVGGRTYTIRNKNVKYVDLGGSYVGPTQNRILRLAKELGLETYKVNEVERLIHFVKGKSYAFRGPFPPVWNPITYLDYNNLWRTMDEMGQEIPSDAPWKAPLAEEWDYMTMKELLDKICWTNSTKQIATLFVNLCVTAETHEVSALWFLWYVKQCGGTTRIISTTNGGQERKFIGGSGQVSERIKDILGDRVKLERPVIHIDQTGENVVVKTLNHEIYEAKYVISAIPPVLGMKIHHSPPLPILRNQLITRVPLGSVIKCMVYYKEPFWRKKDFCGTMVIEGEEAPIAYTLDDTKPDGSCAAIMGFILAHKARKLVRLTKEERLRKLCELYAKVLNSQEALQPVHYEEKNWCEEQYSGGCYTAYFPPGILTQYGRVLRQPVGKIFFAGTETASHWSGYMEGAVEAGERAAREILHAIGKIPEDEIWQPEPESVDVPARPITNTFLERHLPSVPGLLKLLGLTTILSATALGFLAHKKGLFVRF
In short: (§2)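 Rat brain mitochondrial MAO extract was preincubated ± inhibitor for 15 min at 37 °C in 50 mM potassium phosphate, pH 7.4. […] Pargyline (2 mM) defined blanks. Acid stop, ethyl acetate/toluene extraction and scintillation counting followed. Triplicate means gave % inhibition, and IC50 was extrapolated from % inhibition vs log concentration plots.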

[2] = molecular target: T2, Amine oxidase [flavin-containing] A (Rattus norvegicus, UniProt P21396); experiment: Inhibitory activity against monoamine oxidase A (MAO A) from rat brain using a radiometric procedure with [3H]5-HT
T2 sequence (P21396 whole entry): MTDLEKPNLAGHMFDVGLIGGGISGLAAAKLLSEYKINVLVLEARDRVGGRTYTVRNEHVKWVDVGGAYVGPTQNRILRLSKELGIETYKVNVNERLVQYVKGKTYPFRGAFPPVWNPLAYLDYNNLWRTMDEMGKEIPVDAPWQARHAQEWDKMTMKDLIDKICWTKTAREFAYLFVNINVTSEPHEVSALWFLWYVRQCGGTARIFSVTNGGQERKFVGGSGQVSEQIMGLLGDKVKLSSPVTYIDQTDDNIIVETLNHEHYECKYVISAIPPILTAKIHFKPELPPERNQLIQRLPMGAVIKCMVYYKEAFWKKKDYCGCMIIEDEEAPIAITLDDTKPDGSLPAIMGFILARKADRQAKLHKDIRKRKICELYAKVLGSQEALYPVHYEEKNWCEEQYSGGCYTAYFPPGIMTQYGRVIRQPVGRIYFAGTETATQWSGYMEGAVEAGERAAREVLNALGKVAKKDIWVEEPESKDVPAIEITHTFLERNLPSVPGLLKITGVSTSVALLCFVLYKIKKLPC
In short: (§3)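 Rat brain mitochondrial MAO extract was preincubated with or without inhibitor for 15 min at 37 °C in 50 mM potassium phosphate, pH 7.4. […] Blanks contained 2 mM pargyline. Reactions were stopped with HCl, products extracted into ethyl acetate/toluene and counted by scintillation. Triplicates were averaged as % inhibition, and IC50 was taken from % inhibition vs log concentration.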

[3] = molecular target: T1, MAO B (monoamine oxidase B); experiment: (§4) Inhibitory activity against monoamine oxidase B (MAO B) from rat brain using a radiometric procedure with [14C]phenylethylamine at 10 uM; conditions: rat brain monoamine oxidase B preparation, probe [14C]phenylethylamine; in short: as §2
[4] = molecular target: T3, MAO A (monoamine oxidase A) (Rattus norvegicus, UniProt P21396); experiment: (§5) Inhibitory activity against monoamine oxidase A (MAO A) from rat brain using a radiometric procedure with [3H]5-HT at 10 uM; conditions: rat brain monoamine oxidase A preparation, probe [3H]5-HT; in short: as §3
T3 sequence (P21396 whole entry): T2 sequence (P21396 whole entry)

[5] = molecular target: T3, MAO A (monoamine oxidase A); experiment: (§6) Inhibitory activity against monoamine oxidase A (MAO A) from rat brain using a radiometric procedure with [3H]5-HT at 1 uM; conditions: rat brain monoamine oxidase A preparation, probe [3H]5-HT; in short: as §3
[6] = molecular target: T3, MAO A (monoamine oxidase A); experiment: Inhibitory activity against monoamine oxidase A (MAO A) from rat brain using a radiometric procedure with [3H]- serotonin at 1 uM; conditions: rat brain monoamine oxidase A preparation, probe [3H]-serotonin; in short: as §3
[7] = molecular target: T1, MAO B (monoamine oxidase B); experiment: Inhibitory activity against monoamine oxidase B (MAO B) from rat brain using a radiometric procedure with [14C]- phenethylamine at 1 uM; conditions: rat brain monoamine oxidase B preparation, probe [14C]-phenethylamine; in short: as §2
[8] = molecular target: T1, MAO B (monoamine oxidase B); experiment: Inhibitory activity against monoamine oxidase B (MAO B) from rat brain using a radiometric procedure with [14C]- phenethylamine atb 10 uM; conditions: rat brain monoamine oxidase B preparation, probe [14C]-phenethylamine
In short: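 Rat brain mitochondrial MAO extract preincubated ± inhibitor 15 min at 37 °C in 50 mM potassium phosphate pH 7.4. […] Blanks contained 2 mM pargyline. Stopped with HCl, products extracted into ethyl acetate/toluene, scintillation counted. Triplicates. IC50 from mean % inhibition vs log concentration plot.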

[9] = molecular target: T2, Amine oxidase [flavin-containing] A; experiment: Inhibitory activity against monoamine oxidase A (MAO A) from rat brain using a radiometric procedure with [3H]- serotonin.; in short: as §3
[10] = molecular target: T4, Amine oxidase [flavin-containing] B (Rattus norvegicus, UniProt P19643); experiment: as §4; in short: as §2
T4 sequence (P19643 whole entry): T1 sequence (P19643 whole entry)

[11] = molecular target: T2, Amine oxidase [flavin-containing] A; experiment: as §5; in short: as §3
[12] = molecular target: T3, MAO A (monoamine oxidase A); experiment: Inhibitory activity against monoamine oxidase A (MAO A) from rat brain using a radiometric procedure with [3H]- serotonin at 10 uM; conditions: rat brain monoamine oxidase A preparation, probe [3H]-serotonin; in short: as §3
[13] = molecular target: T1, MAO B (monoamine oxidase B); experiment: Inhibitory activity against monoamine oxidase B (MAO B) from rat brain using a radiometric procedure with [14C]phenylethylamine at 0.1 uM; conditions: rat brain monoamine oxidase B preparation, probe [14C]phenylethylamine; in short: as §2
[14] = molecular target: T1, MAO B (monoamine oxidase B); experiment: Inhibitory activity against monoamine oxidase B (MAO B) from rat brain using a radiometric procedure with [14C]- phenethylamine at 0.1 uM; conditions: rat brain monoamine oxidase B preparation, probe [14C]-phenethylamine; in short: as §2
[15] = molecular target: T3, MAO A (monoamine oxidase A); experiment: Inhibitory activity against monoamine oxidase A (MAO A) from rat brain using a radiometric procedure with [3H]- serotonin at 0.1 uM; conditions: rat brain monoamine oxidase A preparation, probe [3H]-serotonin; in short: as §3
[16] = molecular target: T4, Amine oxidase [flavin-containing] B; experiment: as §1; in short: as §2
[17] = molecular target: T2, Amine oxidase [flavin-containing] A; experiment: as §6; in short: as §3

inhibition at 1 µM [6]: 4% | inhibition at 1 µM [7]: 27%
SMILES: CC(=O)Nc1ccc2c(cnn2C(C)=O)c1

inhibition [10]: 22% | inhibition [11]: 74%
SMILES: CC(=O)Nc1ccc2c(c1)S(=O)(=O)c1ccccc1N2

inhibition at 10 µM [12]: 44%
SMILES: CC(=O)Nc1cccc(Nc2ccccc2)c1

inhibition at 10 uM [3]: 3% | inhibition [4]: 18%
SMILES: O=CN(C=O)c1ccc2c(c1)S(=O)(=O)c1ccccc1C2=O

inhibition at 10 uM [3]: -2% | inhibition [4]: 8%
SMILES: CC(=O)Nc1nc2ccccc2[nH]1

inhibition at 1 µM [1]: 13% | IC50 [2]: 260 nM
SMILES: CC(=O)Nc1ccc2c(c1)-c1ccccc1S2(=O)=O

inhibition at 10 uM [3]: 13% | inhibition [4]: 22%
SMILES: NC(=O)Nc1ccccc1-c1ccccc1

inhibition at 10 uM [3]: 22% | inhibition [4]: 42%
SMILES: CC(=O)Nc1ccc2c(c1)COCO2

inhibition at 10 uM [3]: 38% | inhibition [4]: 54%
SMILES: CC(=O)Nc1nc2cc(C)c(C)cc2s1

inhibition at 1 µM [1]: 25% | inhibition [5]: 31%
SMILES: CC(=O)Nc1ccc(Oc2ccc(CS(C)(=O)=O)cc2)cc1

inhibition at 1 µM [1]: 20% | inhibition [5]: 7%
SMILES: CC(=O)NC(C)c1ccc2c(c1)[nH]c1ccccc12 (stereo not given)

More lines, now with the values behind:

SMILES: CC(=O)Nc1ccc2c(c1)S(=O)(=O)c1ccccc1C2=O
inhibition at 1 µM [1]: -1% | IC50 [2]: 60 nM

SMILES: CC(=O)Nc1ccc2c(c1)C(=O)c1cc([N+](=O)[O-])ccc1-2
IC50 [2]: 1300 nM

SMILES: CC(=O)Nc1ccc2c(c1)S(=O)(=O)c1ccc(C)cc1C2=O
IC50 [2]: 700 nM

SMILES: CC(=O)Nc1nc2cc(C)c(C)cc2[nH]1
inhibition at 10 uM [3]: 18% | inhibition [4]: 50%

SMILES: CC(=O)Nc1ccc2c(c1)CCC2
inhibition at 1 µM [1]: 37% | inhibition [5]: 13%

SMILES: CC(=O)Nc1ccc2c(c1)[nH]c1ccccc12
inhibition at 10 uM [8]: 38% | IC50 [9]: 43 nM

SMILES: CC(=O)Nc1ccc2c(c1)S(=O)(=O)c1ccccc1O2
inhibition at 0.1 µM [13]: 0% | IC50 [2]: 14 nM

SMILES: CC(=O)Nc1ccc2c(c1)[nH]c1ccc(Br)cc12
inhibition [5]: 61%

SMILES: NC(=O)Nc1ccc2c(c1)[nH]c1ccccc12
inhibition at 1 µM [1]: 26% | inhibition [5]: 74%

SMILES: CC(=O)Nc1ccc2c3ccccc3n(C)c2c1
IC50 [2]: 30 nM

SMILES: CC(=O)NCc1ccc2c(c1)c1ccccc1n2C
inhibition at 1 µM [1]: 30% | inhibition [5]: 16%

SMILES: O=CNc1ccc2c(c1)-c1ccccc1S2(=O)=O
IC50 [2]: 1000 nM

SMILES: CC(=O)Nc1ccc2c(c1)C(=O)c1ccccc1S2(=O)=O
inhibition at 1 µM [1]: 39% | IC50 [2]: 120 nM

SMILES: CC(=O)Nc1ccc2c3c([nH]c2c1)CCC(C)(C=O)C3 (stereo not given)
inhibition at 1 µM [6]: 0% | inhibition at 1 µM [7]: 11%

SMILES: CC(=O)Nc1cccc2c1C(=O)c1ccccc1C2=O
inhibition at 1 µM [6]: 12%

SMILES: CNc1ccc2c(c1)-c1ccccc1S2(=O)=O
inhibition [5]: 34%

SMILES: CC(=O)Nc1ccc2oc(=O)c3ccccc3c2c1
inhibition at 0.1 µM [14]: 23% | inhibition at 0.1 uM [15]: 10%

SMILES: CC(=O)Nc1ccc2c(c1)S(=O)(=O)c1cc(NC(C)=O)ccc1N2C
inhibition [16]: 7% | inhibition [17]: 2%
